Reference: ChEMBL document CHEMBL4732243, “Design, synthesis, and structure activity relationship analysis of new betulinic acid derivatives as potent HIV inhibitors” (Eur J Med Chem, 2021)

Tests used:
[1] = tested on: MT4; assay: Cytotoxicity against human MT4 cells assessed as reduction in cell viability incubated for 2 days by CytoTox-Glo cytotoxicity assay; format: cell-based; conditions: mt4, 48 h, time 2 day
Outline: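 Mock-infected MT-4 cells cultured 2 days with a range of compound concentrations. Viability measured by CytoTox-Glo, following the kit protocol, as percent viable cells. CC50 is the concentration giving a 50% reduction in cell viability.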

[2] = tested on: Human immunodeficiency virus 1; assay: Antiviral activity against HIV-1 NL4-3 infected in human MT4 cells assessed as reduction in p24 gag protein incubated for 4 days by ELISA; format: functional, organism-based; conditions: Human immunodeficiency virus 1, NL4-3, MT4, 96 h
Outline: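 MT-4 cells infected with HIV-1 NL4-3 at MOI 0.01, serial compound concentrations, in 96-well format. Supernatant p24 antigen measured by capture ELISA on day 4 post-infection. IC50 is the concentration that inhibits NL4-3 replication by 50%. Bevirimat run in parallel as the reference.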

SMILES	CC50 [1]	IC50 ([2]; read-out: IC50)	IC50 ([2]; read-out: pIC50 (converted))
C=C(C)[C@@H]1CC[C@]2(C(=O)N3CCN(C(=O)/C=C/c4ccc(OCOC)c(OCOC)c4)CC3)CC[C@]3(C)[C@H](CC[C@@H]4[C@@]5(C)CC[C@H](OC(=O)CC(C)(C)C(=O)O)C(C)(C)[C@@H]5CC[C@]43C)[C@@H]12	> 2 µM	–	–
C=C(C)[C@@H]1CC[C@]2(C(=O)N3CCN(C(=O)/C=C/c4ccc(OC)c(OC)c4)CC3)CC[C@]3(C)[C@H](CC[C@@H]4[C@@]5(C)CC[C@H](OC(=O)CC(C)(C)C(=O)O)C(C)(C)[C@@H]5CC[C@]43C)[C@@H]12	> 2 µM	–	–
C=C(C)[C@@H]1CC[C@]2(C(=O)N3CCN(CCCCC(=O)N4CCN(C(=O)/C=C/c5ccc6c(c5)OCO6)CC4)CC3)CC[C@]3(C)[C@H](CC[C@@H]4[C@@]5(C)CC[C@H](OC(=O)CC(C)(C)C(=O)O)C(C)(C)[C@@H]5CC[C@]43C)[C@@H]12	> 2 µM	–	–
C=C(C)[C@@H]1CC[C@]2(C(=O)N3CCN(C(=O)/C=C/c4ccc(OCCCCCCCC)c(OC)c4)CC3)CC[C@]3(C)[C@H](CC[C@@H]4[C@@]5(C)CC[C@H](OC(=O)CC(C)(C)C(=O)O)C(C)(C)[C@@H]5CC[C@]43C)[C@@H]12	–	> 1 µM	–
C=C(C)[C@@H]1CC[C@]2(C(=O)N3CCN(C(=O)/C=C/c4ccc(O)c(OCCCCCCCC)c4)CC3)CC[C@]3(C)[C@H](CC[C@@H]4[C@@]5(C)CC[C@H](OC(=O)CC(C)(C)C(=O)O)C(C)(C)[C@@H]5CC[C@]43C)[C@@H]12	–	> 1 µM	–
C=C(C)[C@@H]1CC[C@]2(C(=O)N3CCN(C(=O)/C=C/c4cccc(C(F)(F)F)c4)CC3)CC[C@]3(C)[C@H](CC[C@@H]4[C@@]5(C)CC[C@H](OC(=O)CC(C)(C)C(=O)O)C(C)(C)[C@@H]5CC[C@]43C)[C@@H]12	> 2 µM	0.56 µM	0.562 µM
C=C(C)[C@@H]1CC[C@]2(C(=O)N3CCN(C(=O)/C=C/c4cc(OC)c(OC)c(OC)c4)CC3)CC[C@]3(C)[C@H](CC[C@@H]4[C@@]5(C)CC[C@H](OC(=O)CC(C)(C)C(=O)O)C(C)(C)[C@@H]5CC[C@]43C)[C@@H]12	> 2 µM	0.041 µM	0.0407 µM
C=C(C)[C@@H]1CC[C@]2(C(=O)N3CCN(C(=O)/C=C/c4ccc(N(C)C)cc4)CC3)CC[C@]3(C)[C@H](CC[C@@H]4[C@@]5(C)CC[C@H](OC(=O)CC(C)(C)C(=O)O)C(C)(C)[C@@H]5CC[C@]43C)[C@@H]12	> 2 µM	0.027 µM	0.0269 µM
C=C(C)[C@@H]1CC[C@]2(C(=O)CC(=O)CC(C)(C)C(=O)O)CC[C@]3(C)[C@H](CC[C@@H]4[C@@]5(C)CC[C@H](OC(=O)/C=C/c6ccc(OCOC)c(OCOC)c6)C(C)(C)[C@@H]5CC[C@]43C)[C@@H]12	–	> 1 µM	–
C=C(C)[C@@H]1CC[C@]2(C(=O)N3CCN(C(=O)/C=C/c4ccc(OCOC)c(OCCCCCCCC)c4)CC3)CC[C@]3(C)[C@H](CC[C@@H]4[C@@]5(C)CC[C@H](OC(=O)CC(C)(C)C(=O)O)C(C)(C)[C@@H]5CC[C@]43C)[C@@H]12	–	> 1 µM	–
C=C(C)[C@@H]1CC[C@]2(C(=O)O)CC[C@]3(C)[C@H](CC[C@@H]4[C@@]5(C)CC[C@H](OC(=O)/C=C/c6ccc7c(c6)OCO7)C(C)(C)[C@@H]5CC[C@]43C)[C@@H]12	–	> 1 µM	–
C=C(C)[C@@H]1CC[C@]2(CN3CCN(C(=O)/C=C/c4ccc5c(c4)OCO5)CC3)CC[C@]3(C)[C@H](CC[C@@H]4[C@@]5(C)CC[C@H](OC(=O)CC(C)(C)C(=O)O)C(C)(C)[C@@H]5CC[C@]43C)[C@@H]12	–	> 1 µM	–
C=C(C)[C@@H]1CC[C@]2(C(=O)N3CCN(C(=O)/C=C/c4ccccc4OC)CC3)CC[C@]3(C)[C@H](CC[C@@H]4[C@@]5(C)CC[C@H](OC(=O)CC(C)(C)C(=O)O)C(C)(C)[C@@H]5CC[C@]43C)[C@@H]12	> 2 µM	0.17 µM	0.17 µM
C=C(C)[C@@H]1CC[C@]2(C(=O)CC(=O)CC(C)(C)C(=O)O)CC[C@]3(C)[C@H](CC[C@@H]4[C@@]5(C)CC[C@H](OC(=O)/C=C/N6CCN(C(=O)OC(C)(C)C)CC6)C(C)(C)[C@@H]5CC[C@]43C)[C@@H]12	–	> 1 µM	–
C=C(C)[C@@H]1CC[C@]2(C(=O)N3CCN(C(=O)/C=C/c4ccc(OCc5cccc([N+](=O)[O-])c5)c(OC)c4)CC3)CC[C@]3(C)[C@H](CC[C@@H]4[C@@]5(C)CC[C@H](OC(=O)CC(C)(C)C(=O)O)C(C)(C)[C@@H]5CC[C@]43C)[C@@H]12	> 2 µM	0.75 µM	0.759 µM
C=C(C)[C@@H]1CC[C@]2(C(=O)N3CCN(C(=O)/C=C/c4ccc(Cl)cc4)CC3)CC[C@]3(C)[C@H](CC[C@@H]4[C@@]5(C)CC[C@H](OC(=O)CC(C)(C)C(=O)O)C(C)(C)[C@@H]5CC[C@]43C)[C@@H]12	> 2 µM	0.36 µM	0.363 µM

SMILES	CC50 [1]	IC50 ([2]; read-out: IC50)	IC50 ([2]; read-out: pIC50 (converted))
C=C(C)[C@@H]1CC[C@]2(C(=O)N3CCN(C(=O)/C=C/c4ccc(OCCCCCCCC)c(OCCCCCCCC)c4)CC3)CC[C@]3(C)[C@H](CC[C@@H]4[C@@]5(C)CC[C@H](OC(=O)CC(C)(C)C(=O)O)C(C)(C)[C@@H]5CC[C@]43C)[C@@H]12	–	> 1 µM	–
C=C(C)[C@@H]1CC[C@]2(C(=O)O)CC[C@]3(C)[C@H](CC[C@@H]4[C@@]5(C)CC[C@H](OC(=O)/C=C/c6ccc(OCOC)c(OCOC)c6)C(C)(C)[C@@H]5CC[C@]43C)[C@@H]12	–	> 1 µM	–
C=C(C)[C@@H]1CC[C@]2(C(=O)OCCCCCCCCN3CCN(C(=O)/C=C/c4ccc5c(c4)OCO5)CC3)CC[C@]3(C)[C@H](CC[C@@H]4[C@@]5(C)CC[C@H](OC(=O)CC(C)(C)C(=O)O)C(C)(C)[C@@H]5CC[C@]43C)[C@@H]12	–	> 1 µM	–
C=C(C)[C@@H]1CC[C@]2(C(=O)N3CCN(C(=O)/C=C/c4ccc(OC)cc4)CC3)CC[C@]3(C)[C@H](CC[C@@H]4[C@@]5(C)CC[C@H](OC(=O)CC(C)(C)C(=O)O)C(C)(C)[C@@H]5CC[C@]43C)[C@@H]12	> 2 µM	0.076 µM	0.0759 µM
C=C(C)[C@@H]1CC[C@]2(C(=O)N3CCN(C(=O)/C=C/c4ccc([N+](=O)[O-])cc4)CC3)CC[C@]3(C)[C@H](CC[C@@H]4[C@@]5(C)CC[C@H](OC(=O)CC(C)(C)C(=O)O)C(C)(C)[C@@H]5CC[C@]43C)[C@@H]12	> 2 µM	0.11 µM	0.11 µM
C=C(C)[C@@H]1CC[C@]2(C(=O)N3CCN(C(=O)CC(C)(C)C(=O)O)CC3)CC[C@]3(C)[C@H](CC[C@@H]4[C@@]5(C)CC[C@H](OC(=O)/C=C/c6ccc7c(c6)OCO7)C(C)(C)[C@@H]5CC[C@]43C)[C@@H]12	–	> 1 µM	–
C=C(C)[C@@H]1CC[C@]2(C(=O)N3CCN(C(=O)/C=C/c4ccc(OCc5cccc(Cl)c5)c(OC)c4)CC3)CC[C@]3(C)[C@H](CC[C@@H]4[C@@]5(C)CC[C@H](OC(=O)CC(C)(C)C(=O)O)C(C)(C)[C@@H]5CC[C@]43C)[C@@H]12	–	> 1 µM	–
C=C(C)[C@@H]1CC[C@]2(C(=O)CC(C)=O)CC[C@]3(C)[C@H](CC[C@@H]4[C@@]5(C)CC[C@H](OC(=O)/C=C/N6CCN(C(=O)OC(C)(C)C)CC6)C(C)(C)[C@@H]5CC[C@]43C)[C@@H]12	–	> 1 µM	–
C=C(C)[C@@H]1CC[C@]2(C(=O)N3CCN(C(=O)/C=C/c4ccc(OC)c(Cl)c4)CC3)CC[C@]3(C)[C@H](CC[C@@H]4[C@@]5(C)CC[C@H](OC(=O)CC(C)(C)C(=O)O)C(C)(C)[C@@H]5CC[C@]43C)[C@@H]12	> 2 µM	0.13 µM	0.129 µM
C=C(C)[C@@H]1CC[C@]2(C(=O)N3CCN(C(=O)CC(C)(C)C(=O)O)CC3)CC[C@]3(C)[C@H](CC[C@@H]4[C@@]5(C)CC[C@H](Oc6ccc7c(c6)OCO7)C(C)(C)[C@@H]5CC[C@]43C)[C@@H]12	–	> 1 µM	–
C=C(C)[C@@H]1CC[C@]2(C(=O)N3CCN(C(=O)/C=C/c4cccc(OC)c4)CC3)CC[C@]3(C)[C@H](CC[C@@H]4[C@@]5(C)CC[C@H](OC(=O)CC(C)(C)C(=O)O)C(C)(C)[C@@H]5CC[C@]43C)[C@@H]12	> 2 µM	0.15 µM	0.151 µM
C=C(C)[C@@H]1CC[C@]2(C(=O)N3CCN(C(=O)CC(C)(C)C(=O)O)CC3)CC[C@]3(C)[C@H](CC[C@@H]4[C@@]5(C)CC[C@H](O)C(C)(C)[C@@H]5CC[C@]43C)[C@@H]12	–	> 1 µM	–
C=C(C)[C@@H]1CC[C@]2(C(=O)N3CCN(C(=O)/C=C/c4cccc(OCc5cccc([N+](=O)[O-])c5)c4)CC3)CC[C@]3(C)[C@H](CC[C@@H]4[C@@]5(C)CC[C@H](OC(=O)CC(C)(C)C(=O)O)C(C)(C)[C@@H]5CC[C@]43C)[C@@H]12	> 2 µM	0.58 µM	0.575 µM
C=C(C)[C@@H]1CC[C@]2(C(=O)OCCCOC(=O)/C=C/c3ccc(N(C)C)cc3)CC[C@]3(C)[C@H](CC[C@@H]4[C@@]5(C)CC[C@H](OC(=O)CC(C)(C)C(=O)O)C(C)(C)[C@@H]5CC[C@]43C)[C@@H]12	–	> 1 µM	–
C=C(C)[C@@H]1CC[C@]2(C(=O)N3CCN(C(=O)/C=C/c4ccc(OCOC)cc4)CC3)CC[C@]3(C)[C@H](CC[C@@H]4[C@@]5(C)CC[C@H](OC(=O)CC(C)(C)C(=O)O)C(C)(C)[C@@H]5CC[C@]43C)[C@@H]12	> 2 µM	0.2 µM	0.2 µM
C=C(C)[C@@H]1CC[C@]2(C(=O)O)CC[C@]3(C)[C@H](CC[C@@H]4[C@@]5(C)CC[C@H](OC(=O)CC(C)(C)C(=O)O)C(C)(C)[C@@H]5CC[C@]43C)[C@@H]12 [BEVIRIMAT]	> 2 µM	–	–
